In this assay the test system is AML12 mouse hepatocytes, BODIPY lipid droplet imaging. Description: potency against lipid droplet buildup in liver cells – imaging, AML12 mouse hepatocytes, high-content, dose response (AID 463191). The following applies: cells loaded with 100 µM oleic acid. The method in brief: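 Material: mouse AML12 hepatocytes; dosing: Seven-point series from 32 to 0.5 µM, 0.32% DMSO; schedule: ~20 h pre-growth at 37 °C, overnight treatment; benchmarks: Triacsin-C at 5 µM as positive control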

The source made the active and inactive calls.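 The calls were made as follows: active = compounds whose mean IC50 across repeat dose response tests falls below a set limit; inactive = the rest.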

In the case of `O=C(NC1CCCc2c1cnn2-c1ccccc1F)c1ccccn1` (configuration not stated), the IC50 (usually the concentration that inhibits the measured activity by half) was > 32000 nM (inactive).
With `Cc1cc(C(=O)NC2CCCc3c2cnn3-c2ccc(C)c(C)c2)nc(C)n1` (configuration not stated) the figure was 2810 nM.
With `CCOc1ccc(NC(=O)CSc2nc3ccccc3nc2N2CCCC2)cc1` the figure was 1770 nM; with `CCCCc1ccc(NC(=O)CSc2nnc(C)c(=O)n2N)cc1`, 1270 nM; with `COCCCn1c(SCC(=O)Nc2ccc(NC(=O)c3ccco3)c(OC)c2)nc2ccccc2c1=O`, 1850 nM.
With `COc1cccc(CNC(=O)CCCc2c[nH]c3ccccc23)c1`, the IC50 is 6600 nM (inactive).
With `Cc1ccc(-n2nc3c(=O)n(C(C)C(=O)NCCC4=CCCCC4)nc(C)c3c2C)cc1` (configuration not stated) the figure was 3870 nM; with `COc1ccc(C(=O)CCC(=O)NCCc2c[nH]c3ccccc23)cc1OC`, 2120 nM; with `CCOc1ccc(CCNC(=O)c2ccc3ccccc3n2)cc1OCC`, 1310 nM.
`Cc1cc(C)cc(NC(=O)CSc2nc3ccccc3nc2N2CCCC2)c1`: the IC50 is 2110 nM.
For `CCOc1ccc(CCNC(=O)CS(=O)Cc2nc(-c3ccccc3C)oc2C)cc1OCC` (configuration not stated), the IC50 is 5360 nM (inactive).
With `COc1ccc(C(C(=O)NC(C)(C)C)N(CC2CCCO2)C(=O)CCC(=O)Nc2cc(C)on2)cc1` (configuration not stated) the figure was 4950 nM.
As for `CCOc1ccccc1NC(=O)CCCNC(=O)c1ccc(Cl)cc1`, the figure is 10700 nM (inactive); as for `CCOc1ccc(CCNC(=O)CN2C(=O)c3cccnc3Oc3ccc(C)cc32)cc1OCC`, < 500 nM.
As for `CCOc1ccc(CCNC(=O)c2cc3sc(Cl)cc3n2C)cc1OCC`, the figure is < 500 nM; as for `CCOc1ccc(CCNC(=O)CSc2cc(=O)n(CC)c3ccccc23)cc1OCC`, 1100 nM; as for `CC1Cc2cc(S(=O)(=O)NCCC(=O)N(C)Cc3ccccc3)ccc2N1C(=O)C1CC1` (configuration not stated), 7520 nM (inactive).
On to `COc1ccc(C(C(=O)NC(C)(C)C)N(Cc2cccs2)C(=O)CCC(=O)Nc2cc(C)on2)cc1` (configuration not stated), for which the half-maximal inhibitory concentration (IC50) was 4160 nM.
With `CCN(CC)c1ccc(NC(=O)CCc2nnc3ccc(N4CCCC4)nn23)c(C)c1` the figure was 2350 nM; with `CCOc1ccccc1NC(=O)N1CCC(C(=O)c2ccc(F)cc2)CC1`, 4480 nM; with `CC(=O)c1cccc(N=Nc2c(-c3ccccc3)[nH]n(-c3ccccc3)c2=O)c1`, 633 nM.
Regarding `CCCc1ccc(-c2csc(NC(=O)Cc3cccs3)n2)cc1`, the IC50 is 1480 nM.
`CCOc1ccc(C(C)NC(=O)Cc2ccccc2)cc1OCC` (configuration not stated): the IC50 is > 32000 nM (inactive).
With `CCN(CC(=O)Nc1ccccc1C(F)(F)F)C(=O)c1cc(-c2cccs2)nn1-c1ccccc1` the figure was 2030 nM.
With `Cc1cccc(NC(=O)CSc2nc3ccccc3nc2N2CCCC2)c1`, the IC50 is 5070 nM (inactive).
Turning to `CCCOc1ccc(/C=N/Nc2ccccc2[N+](=O)[O-])c(OCCC)c1`, the 50% inhibitory concentration (IC50) was < 500 nM.
With `CCOc1ccc(CCNC(=O)CCOc2cc(C)ccc2C)cc1OCC` the figure was < 500 nM; with `COc1ccc(C(=O)OCC(=O)NC(C)CCc2ccccc2)c(OC)c1` (configuration not stated), 10600 nM (inactive); with `O=C1C(NS(=O)(=O)c2cccs2)=C(N2CCN(c3cccc(C(F)(F)F)c3)CC2)C(=O)c2ccccc21`, 751 nM.
For `COc1ccc(-c2csc(NC(=O)c3ccc(OCC(=O)N4CCOCC4)c(OC)c3)n2)cc1`, the IC50 was 782 nM.
With `CC1=C(C(=O)NC2CCCc3c2cnn3-c2cccc(C)c2C)OCCO1` (configuration not stated) the figure was 11800 nM (inactive); with `CCOc1ccc(CCNC(=O)c2cc3sccc3n2CC)cc1OCC`, < 500 nM; with `COc1ccc(NC(=O)CN2C(=O)NC(c3ccccc3)(c3ccccc3)C2=O)cc1OC`, 1600 nM.
With `COc1ccc(/C=C(\NC(=O)c2ccc(OCC(C)C)cc2)C(=O)OCc2ccco2)cc1` the figure was 2710 nM; with `CCOc1ccc(CCNC(=O)Cn2cccc2C(=O)c2ccccc2C)cc1OCC`, 867 nM.
With `CCn1cc(CCCC(=O)NCc2ccccc2OC)c2ccccc21`, the IC50 is 4000 nM.
As for `CCOc1ccc(CCNC(=O)Nc2cccc(OC)c2)cc1OCC`, the figure is < 500 nM; as for `CCC(C)(C)NC(=O)C(c1ccc(OC)cc1)N(CC1CCCO1)C(=O)CCC(=O)Nc1cc(C)on1` (configuration not stated), 3440 nM.
In the case of `CC(=O)Nc1ccc(-c2csc(NC(=O)Cc3ccccc3F)n2)cc1`, the IC50 is 5100 nM (inactive).
For `CC1CC(C)CN(C(=O)c2ccc3c(c2NCCO)C(=O)c2ccccc2C3=O)C1` (configuration not stated), the IC50 is 687 nM.
With `COc1ccc(C(=O)OC(C)C(=O)NC(C)CCc2ccccc2)cc1OC` (configuration not stated) the figure was 2560 nM; with `CCOc1cc2c(cc1OCC)C(c1ccccc1)N(c1ccccc1)C(=O)C2` (configuration not stated), 973 nM; with `CCc1c(C#N)c(SCCC(=O)Nc2ccc(OC)cc2)nc2c1C(=O)CC(C)(C)C2`, 5310 nM (inactive).
For `CCOc1ccc2nc(NC(=O)CSc3nc4ccccc4c(=O)n3Cc3ccco3)sc2c1`, the IC50 is 620 nM.
As for `CCOc1ccc(CCNC(=O)COC(=O)c2cc(OC)cc(OC)c2)cc1OCC`, the figure is 6120 nM (inactive).
With `COc1ccc(NC(=O)[C@H](C)NC(=O)[C@@H]2Cc3ccccc3CN2C(=O)OC(C)(C)C)cc1` the figure was 7120 nM (inactive).
As for `COc1cccc(NC(=O)CSc2nc3ccccc3nc2N2CCCC2)c1`, the figure is 5260 nM (inactive); as for `COc1ccc(CCNC(=O)[C@H](C)N2C(=O)N3CCc4c([nH]c5ccccc45)[C@@]3(C)C2=O)cc1OC`, 1780 nM; as for `CCOc1ccc(CCNC(=O)CCNS(=O)(=O)c2ccc(Br)cc2)cc1OCC`, 3650 nM.
Take `CC(C)c1ccc(NC(=O)CSc2nc3ccccc3nc2N2CCCC2)cc1`: the IC50 was 2080 nM.
Turning to `COc1ccc(C(C(=O)NC(C)(C)C)N(Cc2ccc(F)cc2)C(=O)CCC(=O)Nc2cc(C)on2)cc1` (configuration not stated), the IC50 is 2040 nM.
With `CCOc1ccc(CCNC(=O)COC(=O)/C=C/c2ccc(OCC#N)c(OC)c2)cc1OCC` the figure was 21000 nM (inactive); with `CCC(C(=O)NCc1cccc(C)c1)n1nc(C)c2c(C)n(-c3ccccc3)nc2c1=O` (configuration not stated), 6770 nM (inactive); with `CCOc1ccc(CCNC(=O)c2cccs2)cc1OCC`, 2350 nM.
As for `COc1ncccc1C(=O)NC1CCCc2c1cnn2-c1ccc(C)c(C)c1` (configuration not stated), the figure is 3440 nM; as for `CCOc1ccc(CCNC(=O)CSc2cc(=O)n(C)c3ccccc23)cc1OCC`, 823 nM.
As for `CCOc1ccc(CCNC(=O)COC(=O)c2cc([N+](=O)[O-])ccc2N2CCOCC2)cc1OCC`, the figure is 3000 nM; as for `CCOc1ccc(CCNC(=O)CS(=O)Cc2nc(-c3ccc(OC)c(OC)c3)oc2C)cc1OCC` (configuration not stated), 7640 nM (inactive).
With `COc1ccc2c(c1)c(CC(=O)Nc1ccc(C(C)=O)cc1)c(C)n2C(=O)c1ccc(Cl)cc1`, the half-maximal inhibitory concentration (IC50) is 2880 nM.
In the case of `CCOC(=O)N1CCN(C(=O)CSCC(=O)Nc2nc(-c3ccc(-c4ccccc4)cc3)cs2)CC1`, the IC50 was 14200 nM (inactive).
With `Cc1ccc(CNC(=O)CCCc2c[nH]c3ccccc23)cc1` the figure was 11200 nM (inactive); with `COc1ccc(-c2csc(NC(=O)c3ccc(OCC(=O)N4CCOCC4)c(OC)c3)n2)cc1OC`, 1900 nM; with `CC(C)(C)c1ccc(-c2csc(NNC3=NCCCCC3)n2)cc1`, 2090 nM.
As for `CCOc1ccc(CN(C)C(=O)CNC(=O)c2ccc(Br)o2)cc1OC`, the figure is 3880 nM; as for `CC(Sc1nnc(Nc2ccccc2)s1)C(=O)Nc1nc(-c2ccccc2)cs1` (configuration not stated), 5770 nM (inactive); as for `CCOC(=O)c1ccc(S(=O)(=O)NCC(c2ccc(N(C)C)cc2)c2c[nH]c3ccccc23)cc1` (configuration not stated), 927 nM.
Regarding `CCCCn1c(N)c(-c2nc3ccccc3s2)c2c([N+](=O)[O-])nn(CC)c(=O)c21`, the IC50 was 9330 nM (inactive).
For `Cc1cc(N2CCOCC2)n2nc(C)c(-c3ccccc3Cl)c2n1`, the IC50 was 1050 nM.
With `COc1ccc2c(c1)c(CC(=O)Nc1ccc(C)cc1)c(C)n2C(=O)c1ccc(Cl)cc1`, the 50% inhibitory concentration (IC50) is < 500 nM.
As for `CCOc1ccccc1NC(=O)CCCNC(=O)Cn1cnc2sc(C)c(C)c2c1=O`, the figure is 7090 nM (inactive); as for `COc1ccc(CC(=O)Nc2oc(-c3ccccc3)c(-c3ccccc3)c2C#N)cc1OC`, 1260 nM; as for `CCCCCCn1c(SCC(=O)Nc2cc(C)on2)nc2ccccc2c1=O`, 750 nM.
As to `CCOc1ccc(CCNC(=O)C2CC=CCC2C(=O)OC(C)C)cc1OCC` (configuration not stated), the IC50 is 746 nM.
In the case of `CCOc1ccc(CCNC(=O)CN2CCN(Cc3ccccc3C)C2=O)cc1OCC`, the IC50 was 924 nM.
For the compound `CCc1nn2c(N3CCOCC3)cc(C)nc2c1-c1ccc(F)cc1`, the IC50 is < 500 nM.
Regarding `CCOc1ccc(CCNC(=O)CN2C(=O)NC(CCSC)C2=O)cc1OCC` (configuration not stated), the IC50 is 1260 nM.
As for `CC(C)Oc1ccc(C(=O)OC(C)C(=O)Nc2nc(-c3cccc([N+](=O)[O-])c3)cs2)cc1` (configuration not stated), the figure is 866 nM.
As for `Cc1cc(N2CCOCC2)n2nc(C)c(-c3ccc(Cl)cc3)c2n1`, the figure is 1310 nM; as for `COc1ccc(C(C(=O)NC2CCCC2)N(CCC(C)C)C(=O)CCC(=O)Nc2cc(C)on2)cc1` (configuration not stated), 5900 nM (inactive); as for `CCOc1ccc(CCNC(=O)C(C)n2nc(C)n3c(cc4occc43)c2=O)cc1OCC` (configuration not stated), 3610 nM.
As for `CCOc1ccccc1Nc1nnc(SC(C)C(=O)Nc2nc(-c3ccccc3)cs2)s1` (configuration not stated), the figure is 1250 nM; as for `Cc1sc(NC(=O)Cc2ccc3c(c2)OCO3)nc1-c1ccc2c(c1)CCN2C(=O)c1ccccc1F`, 1790 nM; as for `COc1ccc(C(=O)OC(C)C(=O)NC(C)CCc2ccccc2)cc1[N+](=O)[O-]` (configuration not stated), 549 nM.
For the compound `CCOc1ccc(CCNC(=O)CSc2cc(=O)n(C)c3cc(Cl)ccc23)cc1OCC`, the IC50 was 708 nM.
With `c1ccc(-c2csc(NNC3=NCCCCC3)n2)cc1` the figure was 702 nM.
On to `CCc1c(C#N)c(SCCC(=O)Nc2cccc(OC)c2)nc2c1C(=O)CC(C)(C)C2`, for which the IC50 is 1410 nM.
As to `CCCc1cc(N2CCCC2)n2nc(C)c(-c3ccccc3)c2n1`, the IC50 is 1100 nM.

The values are drawn from PubChem BioAssay AID463191 (Sanford-Burnham Center for Chemical Genomics, 2010).
